3 compounds from publication PMC7161550 (British Journal of Pharmacology, 2020) can be followed below.

Where two headings read alike, the source gives them in different places.

Data set [1] is classed as in vivo. The settings on record: rat, after BIA 10‐2474 10 mg·kg^−1 p.o.
In data set [2] the target is T1, mouse brain fatty acid amide hydrolase (FAAH) (Mus musculus, UniProt O08914).
T1 sequence (O08914 1-579): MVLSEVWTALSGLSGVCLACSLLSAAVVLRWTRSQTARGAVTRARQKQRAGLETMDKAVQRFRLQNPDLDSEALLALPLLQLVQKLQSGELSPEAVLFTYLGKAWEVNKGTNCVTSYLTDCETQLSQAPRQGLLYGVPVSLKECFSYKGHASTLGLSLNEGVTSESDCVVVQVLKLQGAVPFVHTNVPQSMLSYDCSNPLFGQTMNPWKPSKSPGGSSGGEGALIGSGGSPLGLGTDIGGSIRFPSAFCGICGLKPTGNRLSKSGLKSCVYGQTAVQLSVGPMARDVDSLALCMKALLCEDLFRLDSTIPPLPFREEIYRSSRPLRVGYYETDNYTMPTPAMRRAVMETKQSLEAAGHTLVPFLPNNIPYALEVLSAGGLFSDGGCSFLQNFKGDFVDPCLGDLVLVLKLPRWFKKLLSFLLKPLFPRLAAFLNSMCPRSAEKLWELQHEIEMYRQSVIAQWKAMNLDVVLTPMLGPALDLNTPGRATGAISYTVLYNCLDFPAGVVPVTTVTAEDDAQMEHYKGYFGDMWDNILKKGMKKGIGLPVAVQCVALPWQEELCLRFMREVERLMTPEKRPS
Briefly: Ex vivo FAAH activity in mouse brain after oral administration. To be noted: 0.1 mg·kg^−1 p.o., 1 hr after dosing. A digest of the protocol: (§1)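 Liver and half-brain were collected into FAAH membrane buffer (3 mM MgCl2, 1 mM EDTA, 50 mM Tris HCl, pH 7.4) and stored at −20°C. Homogenates (15 μg protein brain, 5 μg liver) were pre-incubated 15 min at 37°C. AEA + 3H‑AEA + BSA was added for 10 min (brain) or 7 min (liver), then charcoal. Scintillation counting gave % remaining activity versus controls after blank subtraction.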

The nature of data set [3]: Protein binding to cell homogenates. The data set is classed as in vitro ADME. To be noted: 500 μg·ml^−1 of protein.
Data set [4] has as its target T2, mouse liver fatty acid amide hydrolase (FAAH) (Mus musculus, UniProt O08914).
T2 sequence (O08914 1-579): T1 sequence (O08914 1-579)
As to the kind of experiment: Ex vivo FAAH activity in mouse liver after oral administration. The settings on record: 0.1 mg·kg^−1 p.o., 1 hr after dosing. A digest of the protocol: as §1

Data set [5] deals with T3, fatty acid amide hydrolase (Rattus norvegicus, UniProt P97612).
T3 sequence (P97612 1-579): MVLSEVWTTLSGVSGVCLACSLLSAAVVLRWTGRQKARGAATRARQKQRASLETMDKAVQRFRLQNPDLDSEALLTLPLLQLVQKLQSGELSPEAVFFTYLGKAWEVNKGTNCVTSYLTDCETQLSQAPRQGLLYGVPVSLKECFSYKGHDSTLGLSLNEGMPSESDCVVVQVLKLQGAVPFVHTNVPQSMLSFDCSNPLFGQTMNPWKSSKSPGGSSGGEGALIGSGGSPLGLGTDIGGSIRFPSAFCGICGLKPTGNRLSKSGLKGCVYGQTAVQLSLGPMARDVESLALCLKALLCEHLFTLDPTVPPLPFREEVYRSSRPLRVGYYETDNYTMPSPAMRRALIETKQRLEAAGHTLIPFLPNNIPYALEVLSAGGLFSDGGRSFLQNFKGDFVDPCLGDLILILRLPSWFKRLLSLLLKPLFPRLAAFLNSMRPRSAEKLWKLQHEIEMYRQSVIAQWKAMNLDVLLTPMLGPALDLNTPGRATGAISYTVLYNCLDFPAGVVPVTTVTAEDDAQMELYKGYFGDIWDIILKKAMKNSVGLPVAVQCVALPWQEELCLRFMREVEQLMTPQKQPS
As to the kind of experiment: Gel‐based competitive ABPP in vitro, TAMRA‐FP probe, rat brain fractions. The format is biochemical. The settings on record: 1 hr. The method, boiled down: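 Rat brain membrane and soluble protein extracts (200 μg) were incubated 1 hr at room temperature with test compound at 1 nM–100 μM, DMSO vehicle or PMSF 3 mM. Active serine hydrolases were then labelled with TAMRA‑FP probe (2 μM final) for 1 hr at room temperature. Bands were visualized by in-gel fluorescence.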

Data set [6] deals with brain fatty acid amides (AEA, PEA, OEA). As to the kind of experiment: Fatty acid amides. The data set is classed as in vivo. The settings on record: mouse brain, 8 hr. A digest of the protocol:
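Frozen brains were thawed at 4°C and weighed. Each sample was extracted with chloroform:MeOH (2:1) plus 0.1 M phosphate buffer, pH 5.6. Deuterated internal standards were spiked in: AEA‑d8, PEA‑d4 and OEA‑d2 for the fatty acid amides, and 2‑AG‑d8 for 2‑AG.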

The target in data set [7] is T4, human recombinant fatty acid amide hydrolase (FAAH) (Homo sapiens, UniProt O00519).
T4 sequence (O00519 1-579): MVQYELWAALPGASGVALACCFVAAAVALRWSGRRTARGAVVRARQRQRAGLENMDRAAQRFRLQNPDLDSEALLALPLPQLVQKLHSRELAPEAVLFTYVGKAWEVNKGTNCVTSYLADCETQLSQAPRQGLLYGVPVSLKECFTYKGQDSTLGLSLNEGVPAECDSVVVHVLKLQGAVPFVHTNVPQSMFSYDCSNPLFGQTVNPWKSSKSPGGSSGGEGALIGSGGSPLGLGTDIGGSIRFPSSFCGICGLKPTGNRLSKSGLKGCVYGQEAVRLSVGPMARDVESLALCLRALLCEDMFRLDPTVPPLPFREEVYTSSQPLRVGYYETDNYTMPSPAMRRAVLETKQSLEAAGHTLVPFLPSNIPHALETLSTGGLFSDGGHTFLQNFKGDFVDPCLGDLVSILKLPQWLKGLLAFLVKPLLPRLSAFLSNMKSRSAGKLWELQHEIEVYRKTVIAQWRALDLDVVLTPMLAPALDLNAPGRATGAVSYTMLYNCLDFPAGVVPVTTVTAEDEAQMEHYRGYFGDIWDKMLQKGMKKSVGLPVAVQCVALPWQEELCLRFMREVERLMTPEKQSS
As to the kind of experiment: FAAH activity in intact COS‐hFAAH cells. The data set is classed as cell-based. To be noted: for IC50: read-out: IC50 [95% CI].

Data set [8] concerns 229 assays for receptors, enzymes, transporters, ion channels, hormones, growth factors and inflammatory mediators. The format is binding. To be noted: 10 and 50 μM.
Data set [9] relates to COS‐hFAAH cells. As to the kind of experiment: Quantification of compounds in COS‐hFAAH supernatant, cell lysates and medium. The settings on record: 1, 3 and 24 hr. The data set is classed as in vitro ADME.
The target in data set [10] is T5, rat brain fatty acid amide hydrolase (Rattus norvegicus, UniProt P97612).
T5 sequence (P97612 1-579): T3 sequence (P97612 1-579)
As to the kind of experiment: FAAH progression curves, kinetic constants k obs and k inact/K I. The settings on record: inhibition of rat brain FAAH, 37°C. The format is biochemical.

The target of data set [11] is T6, rat brain fatty acid amide hydrolase (FAAH) (Rattus norvegicus, UniProt P97612).
T6 sequence (P97612 1-579): T3 sequence (P97612 1-579)
The data set is classed as biochemical. To be noted: read-out: IC50 [95% CI]. A digest of the protocol: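 Rat brain membranes from Wistar rats, 10 μg protein, in 1 mM EDTA, 10 mM Tris, pH 7.6. Test compound at 1 nM–10 μM, pre-incubated with enzyme 5–60 min, or reaction started with enzyme when not pre-incubated. Substrate 2 μM AEA + 5 nM 3H‑AEA + 0.1% fatty acid-free BSA, 30 min at room temperature with agitation. Charcoal stop; supernatant 3H‑ethanolamine counted. Blank and vehicle controls; IC50 from normalized variable-slope sigmoidal fit.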

With `CN(C(=O)n1cnc(-c2cccnc2)c1)[C@H]1CC[C@H](O)CC1` [BIA 10‐2631, N‐((1R,4R)‐4‐hydroxycyclohexyl)‐N‐methyl‐4‐(pyridin‐3‐yl)‐1H‐imidazole‐1‐carboxamide], the “brain levels at all time points measured” value in [1] is given as “below the limit of quantification”.

Take `CN(C(=O)n1cnc(-c2ccc[n+]([O-])c2)c1)[C@H]1CC[C@H](O)CC1` [BIA 10‐2639, 3‐(1‐(((1R,4R)‐4‐hydroxycyclohexyl)(methyl)carbamoyl)‐1H‐imidazol‐4‐yl)pyridine 1‐oxide]: the “brain levels at all time points measured” value in data set [1] is “below the limit of quantification”.

With `O=C(Nc1cnccc1Cl)N1CCN(Cc2ccc3c(c2)OC(F)(F)O3)CC1` [JNJ‐42165279], the “inhibition of brain FAAH” value in [2] was 19.2%. For the same compound, in data set [3], the “mean % free fraction ± SD” value turned out to be 64.3 ± 4.0%. Moreover, in data set [4], the “inhibition of liver FAAH” value is on record as 25.5%. For the same compound, the “concentration that completely inhibited the band corresponding to the MW of FAAH” value in data set [5] was 10 µM. The AEA in [6] (1 mg·kg^−1 p.o.) is recorded as 89.0 ± 20.6 % of control; in [6] (3 mg·kg^−1 p.o.) it was 83.6 ± 9.1 % of control; in data set [6] (10 mg·kg^−1 p.o.), 86.5 ± 4.8 % of control; in [6] (30 mg·kg^−1 p.o.), 95.5 ± 2.5 % of control. Also, the OEA was 114.9 ± 13.36 % of control in data set [6] (1 mg·kg^−1 p.o.), 121.7 ± 10.2 % of control in data set [6] (3 mg·kg^−1 p.o.), 147.3 ± 13.8 % of control in data set [6] (10 mg·kg^−1 p.o.) and 234.9 ± 46.8 % of control in data set [6] (30 mg·kg^−1 p.o.). Moreover, the PEA in data set [6] (1 mg·kg^−1 p.o.) is on record as 123.4 ± 11.2 % of control; in data set [6] (3 mg·kg^−1 p.o.), 138.3 ± 19.4 % of control; in data set [6] (10 mg·kg^−1 p.o.), 205.6 ± 37.0 % of control; in data set [6] (30 mg·kg^−1 p.o.), 382.2 ± 103.5 % of control. Besides, the “inhibition level above 30 nM” value in [7] (1‐ and 3‐hr periods) is given as “around 50%”. The half-maximal inhibitory concentration (IC50) in data set [7] (incubation 1 hr) was determined as 26.2 nM; in data set [7] (incubation 3 hr), 25.1 nM; in data set [7] (incubation 24 hr) it was 41.5 nM; in data set [11] (pre‐incubation 0 min), 472 nM; in data set [11] (pre‐incubation 5 min), 365 nM; in data set [11] (pre‐incubation 15 min), 272 nM. For the same compound, the 50% inhibitory concentration (IC50) in data set [11] (pre‐incubation 30 min) is 221 nM; in [11] (pre‐incubation 45 min) it was 161 nM; in data set [11] (pre‐incubation 60 min), 94.3 nM. In addition, the “off‐target activity at the sites studied” value in [8] is given as “some weak activity at just seven sites”. Further, the “detection in cell lysates” value in data set [9] is reported as “undetectable”. Further, the “stability in cellular media over time” value in data set [9] was “stable”. Besides, the “k inact/K I” value in data set [10] was 5,092 M·s^−1.
